Measurements from ChEMBL document CHEMBL1156461, “Selective chemical probe inhibitor of Stat3, identified through structure-based virtual screening, induces antitumor activity” (Proc Natl Acad Sci U S A, 2007).
Activity calls are given as the source filed them.

Legend:
MDA-MB-231 [1] = experiment: Induction of apoptosis in Stat3C transfected human MDA-MB-231 cells at 100 uM after 24 hrs; format: functional, cell-based
In short: (§1)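 Cells were transfected with Stat3C or the Stat3 SH2 domain, mock-transfected, or left untransfected. After 24 h they received 100 μM compound or 0.05% DMSO for a further 24 h. Annexin V binding with flow cytometry gave percent apoptosis.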

NIH3T3 [2] = experiment: Inhibition of v-Src mediated Stat3-independent pLucSRE luciferase […] induction in mouse NIH3T3 cells at 100 uM after 24 hrs; format: functional, cell-based
In short: (§2)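 NIH 3T3 fibroblasts were cotransfected with a v-Src plasmid and either the Stat3-dependent pLucTKS3 or the Stat3-independent pLucSRE reporter. At 24 h post-transfection, cells got 100 μM compound or 0.05% DMSO for another 24 h. Luciferase was read in cytosolic extracts.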

MDA-MB-468 [3] = experiment: Inhibition of Stat3 activation in human MDA-MB-468 cells at 100 uM after 24 hrs; format: functional, cell-based
In short: (§3)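 Cells with constitutively active Stat3 were treated with compound or 0.05% DMSO (up to 24 h). Nuclear extracts were then assayed for Stat3 DNA binding by EMSA with 32P-labeled hSIE probe.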

NIH3T3 [4] = experiment: Inhibition of Stat3-dependent pLucTKS3 luciferase […] induction in v-Src oncoprotein expressing mouse NIH3T3 cells co-transfected with pLucTKS3 at 100 uM after 24 hrs; format: functional, cell-based; in short: as §2
MDA-MB-231 [5] = experiment: Reduction of cyclin D1 gene expression in human MDA-MB-231 cells at 100 uM after 48 hrs; format: functional, cell-based
MDA-MB-231 [6] = experiment: Growth inhibition of human […] at 100 uM after 4 days by trypan blue exclusion assay; format: functional, cell-based
MDA-MB-231 [7] = experiment: Induction of apoptosis in human MDA-MB-231 cells at 100 uM after 24 hrs; format: functional; in short: as §1
MDA-MB-231 [8] = experiment: Reduction of apoptosis in Stat3 transfected human MDA-MB-231 cells at 100 uM after 24 hrs; format: functional, cell-based
NIH3T3 [9] = experiment: Reduction of survivin gene expression in v-Src transfected mouse NIH3T3 cells at 100 uM after 48 hrs; format: functional, cell-based
MDA-MB-231 [10] = experiment: Reduction of survivin gene expression in human MDA-MB-231 cells at 100 uM after 48 hrs; format: functional, cell-based
MDA-MB-435 [11] = experiment: Cytotoxicity against human MDA-MB-435 cells expressing constitutively active Stat3 at >300 uM
MDA-MB-231 [12] = experiment: Induction of apoptosis in mock pcDNA3 transfected human MDA-MB-231 cells at 100 uM after 24 hrs; format: functional; in short: as §1
NIH3T3 [13] = experiment: Growth inhibition of mouse NIH3T3 cells expressing v-Src at 100 uM after 4 days by trypan blue exclusion assay; format: functional, cell-based
MDA-MB-435 [14] = experiment: Induction of apoptosis in human MDA-MB-435 cells expressing active Stat3 at 30 to 100 uM after 48 hrs; format: functional, cell-based
In short: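 Proliferating cells were exposed to compound or 0.05% DMSO for 48 h, then detached. Percent apoptosis was quantified by annexin V binding and flow cytometry.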

NIH3T3 [15] = experiment: Reduction of pTyr-705 Stat3 level in v-Src expressing mouse NIH3T3 cells at 100 uM after 24 hrs; format: functional, cell-based
MDA-MB-435 [16] = experiment: Inhibition of Stat3 activation in human MDA-MB-435 cells at 100 uM after 24 hrs; format: functional, cell-based; in short: as §3
MDA-MB-231 [17] = experiment: Induction of apoptosis in Stat3 SH2 domain transfected human MDA-MB-231 cells at 100 uM after 24 hrs; format: functional, cell-based; in short: as §1
NIH3T3 [18] = experiment: Inhibition of Stat3 activation in v-Src expressing mouse NIH3T3 cells at 100 uM; format: functional, cell-based; conditions: TDE = time-dependent effect; in short: as §3
MDA-MB-435 [19] = experiment: Growth inhibition of human MDA-MB-435 cells expressing v-Src at 100 uM after 4 days by trypan blue exclusion assay; format: functional, cell-based
MDA-MB-231 [20] = experiment: Reduction of Bcl-xL gene expression in human MDA-MB-231 cells at 100 uM after 48 hrs; format: functional, cell-based
NIH3T3 [21] = experiment: Reduction of Bcl-xL gene expression in v-Src transfected mouse NIH3T3 cells at 100 uM after 48 hrs; format: functional, cell-based
MDA-MB-231 [22] = experiment: Inhibition of Stat3 activation in human MDA-MB-231 cells at 100 uM after 24 hrs; format: functional, cell-based; in short: as §3
NIH3T3 [23] = experiment: Reduction of cyclin D1 gene expression in v-Src transfected mouse NIH3T3 cells at 100 uM after 48 hrs; format: functional, cell-based
MDA-MB-231 [24] = experiment: Antitumor activity against human MDA-MB-231 cells expressing active Stat3 xenografted in mouse at 5 mg/kg, iv for every 3 days for 2 weeks; format: functional, organism-based; design: dose 5 mg/kg
In short: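 Female athymic nude mice (six weeks old) received 5 × 10^6 MDA-MB-231 cells s.c. in the left flank in PBS. Once tumors reached 3 mm diameter (5–10 days), animals were stratified to equal mean tumor size and dosed i.v. at 5 mg/kg every 2 or 3 days for 2 weeks against vehicle. Tumors were measured every 2–3 days.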

MDA-MB-468 [25] = experiment: Growth inhibition of human […] at 100 uM after 4 days by trypan blue exclusion assay; format: functional, cell-based
NIH3T3 [26] = experiment: Growth inhibition of mouse NIH3T3 cells expressing v-Src at 100 uM for every 3 days by soft-agar colony-formation assay; format: functional, cell-based
In short: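 Soft-agar colony formation in six-well dishes. Compound in medium was added from 1 day after seeding and re-added every 3 days until large colonies appeared. Untreated wells served as control.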

Measured: Activity

Cc1ccc(S(=O)(=O)OCC(=O)Nc2ccc(C(=O)O)c(O)c2)cc1
inactive: NIH3T3 [2]
active: MDA-MB-231 [1] | MDA-MB-468 [3] | NIH3T3 [4] Dose-dependent effect | MDA-MB-231 [5] | MDA-MB-231 [6] | MDA-MB-231 [8] | NIH3T3 [9] | MDA-MB-231 [10] | MDA-MB-435 [11] Toxic | NIH3T3 [13] | MDA-MB-435 [14] | NIH3T3 [15] | MDA-MB-435 [16] | MDA-MB-231 [17] | NIH3T3 [18] tde | MDA-MB-435 [19] | MDA-MB-231 [20] | NIH3T3 [21] | MDA-MB-231 [22] | NIH3T3 [23] | MDA-MB-231 [24] | MDA-MB-468 [25] | NIH3T3 [26]
50%: MDA-MB-231 [7] | MDA-MB-231 [12]
